Source: ChEMBL document CHEMBL4118255, “Synthesis and antibacterial evaluation of novel 11-O-aralkylcarbamoyl-3-O-descladinosylclarithromycin derivatives” (2018)
≈ marks a conversion by molar mass, not a printed value.

Experiments:
Assay type in all cases: functional
Streptococcus pyogenes [1] = experiment: Antibacterial activity against erythromycin-resistant Streptococcus pyogenes R1 after 24 hrs by tube-dilution method; settings: R1, 24 h
Streptococcus pneumoniae [2] = experiment: Antibacterial activity against erythromycin-resistant Streptococcus pneumoniae AB11 harboring ermB and mefA genes after 24 hrs by tube-dilution method; settings: AB11, 24 h
Outline: (§1)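 MIC determined by the NCCLS-recommended standard broth microdilution method against erythromycin-resistant S. pneumoniae strains (A22072 mef, B1 erm, AB11 erm plus mef) and methicillin-resistant S. aureus ATCC43300.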

Streptococcus pyogenes [3] = experiment: Antibacterial activity against erythromycin-susceptible Streptococcus pyogenes after 24 hrs […]
Escherichia coli = experiment: Antibacterial activity against penicillin-susceptible Escherichia coli ATCC 25922 incubated for 24 hrs by […]; settings: ATCC 25922, 24 h
Pseudomonas aeruginosa = experiment: Antibacterial activity against penicillin-susceptible Pseudomonas aeruginosa ATCC 27853 incubated for 24 hrs by […]; settings: ATCC 27853, 24 h
Bacillus subtilis = experiment: Antibacterial activity against erythromycin-susceptible Bacillus subtilis ATCC 9372 after 24 hrs by tube-dilution method; settings: ATCC 9372, 24 h
Outline: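 MIC by standard NCCLS broth microdilution. Reference macrolides clarithromycin and azithromycin run alongside.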

Streptococcus pneumoniae [4] = experiment: Antibacterial activity against erythromycin-resistant Streptococcus pneumoniae B1 harboring ermB gene after 24 hrs by tube-dilution method; settings: B1, 24 h; outline: as §1
Streptococcus pneumoniae [5] = experiment: Antibacterial activity against erythromycin-resistant Streptococcus pneumoniae A22072 harboring mefA gene after 24 hrs by […]; settings: A22072, 24 h
Staphylococcus aureus [6] = experiment: Antibacterial activity against erythromycin-susceptible Staphylococcus aureus ATCC 25923 after 24 hrs by […]; settings: ATCC 25923, 24 h
Staphylococcus aureus [7] = experiment: Antibacterial activity against methicillin-resistant Staphylococcus aureus ATCC 43300 after 24 hrs by tube-dilution method; settings: ATCC 43300, 24 h; outline: as §1
Streptococcus pneumoniae [8] = experiment: Potency index, ratio of azithromycin MIC to compound MIC for erythromycin-resistant Streptococcus pneumoniae A22072 harboring mefA gene
Streptococcus pneumoniae [9] = experiment: Potency index, ratio of clarithromycin MIC to compound MIC for erythromycin-resistant Streptococcus pneumoniae A22072 harboring mefA gene
Staphylococcus aureus [10] = experiment: Potency index, ratio of azithromycin MIC to compound MIC for methicillin-resistant Staphylococcus aureus ATCC 43300
Staphylococcus aureus [11] = experiment: Potency index, ratio of clarithromycin MIC to compound MIC for methicillin-resistant Staphylococcus aureus ATCC 43300

SMILES | MIC (Streptococcus pyogenes [1]) [mg/L] | MIC (Streptococcus pneumoniae [2]) [mg/L] | MIC (Streptococcus pyogenes [3]) [mg/L] | MIC (Escherichia coli) [mg/L] | MIC (Pseudomonas aeruginosa) [mg/L] | MIC (Bacillus subtilis) [mg/L] | MIC (Streptococcus pneumoniae [4]) [mg/L] | MIC (Streptococcus pneumoniae [5]) [mg/L] | MIC (Staphylococcus aureus [6]) [mg/L] | MIC (Staphylococcus aureus [7]) [mg/L] | Ratio (Streptococcus pneumoniae [8]) | Ratio (Streptococcus pneumoniae [9]) | Ratio (Staphylococcus aureus [10]) | Ratio (Staphylococcus aureus [11])
CC[C@H]1OC(=O)[C@H](C)C(=O)[C@H](C)[C@@H](O[C@@H]2O[C@H](C)C[C@H](N(C)C)[C@H]2O)[C@](C)(OC)C[C@@H](C)C(=O)[C@H](C)[C@@H](OC(=O)NCCNC(=O)C#Cc2ccc(Cl)cc2Cl)[C@]1(C)O | 128 (≈ 147 µM) | 128 (≈ 147 µM) | 1 (≈ 1.15 µM) | > 128 | > 128 | 1 (≈ 1.15 µM) | 128 (≈ 147 µM) | 2 (≈ 2.3 µM) | 16 (≈ 18.4 µM) | 128 (≈ 147 µM) | – | – | – | –
CC[C@H]1OC(=O)[C@H](C)C(=O)[C@H](C)[C@@H](O[C@@H]2O[C@H](C)C[C@H](N(C)C)[C@H]2O)[C@](C)(OC)C[C@@H](C)C(=O)/C(C)=C/[C@]1(C)O | > 128 | > 128 | > 16 | > 128 | 64 (≈ 112 µM) | 128 (≈ 225 µM) | > 128 | 64 (≈ 112 µM) | > 128 | > 128 | – | – | – | –
CC[C@H]1OC(=O)[C@H](C)C(=O)[C@H](C)[C@@H](O[C@@H]2O[C@H](C)C[C@H](N(C)C)[C@H]2O)[C@](C)(OC)C[C@@H](C)C(=O)[C@H](C)[C@@H](OC(=O)NCCNC(=O)C#Cc2ccccc2Cl)[C@]1(C)O | > 128 | 128 (≈ 153 µM) | 1 (≈ 1.2 µM) | > 128 | > 128 | 4 (≈ 4.78 µM) | 128 (≈ 153 µM) | 2 (≈ 2.39 µM) | 16 (≈ 19.1 µM) | 128 (≈ 153 µM) | – | – | – | –
CC[C@H]1OC(=O)[C@H](C)C(=O)[C@H](C)[C@@H](O[C@@H]2O[C@H](C)C[C@H](N(C)C)[C@H]2O)[C@](C)(OC)C[C@@H](C)C(=O)[C@H](C)[C@@H](OC(=O)NCCNC(=O)C#Cc2ccc(Cl)cc2)[C@]1(C)O | 128 (≈ 153 µM) | 64 (≈ 76.5 µM) | 1 (≈ 1.2 µM) | > 128 | > 128 | 2 (≈ 2.39 µM) | 128 (≈ 153 µM) | 2 (≈ 2.39 µM) | 8 (≈ 9.56 µM) | 64 (≈ 76.5 µM) | – | – | – | –
CC[C@H]1OC(=O)[C@H](C)[C@@H](OC(=O)Cc2cccnc2)[C@H](C)[C@@H](O[C@@H]2O[C@H](C)C[C@H](N(C)C)[C@H]2O)[C@](C)(OC)C[C@@H](C)C(=O)[C@H](C)[C@@H](OC(=O)NCCNC(=O)C#Cc2ccc(C)cc2)[C@]1(C)O | > 128 | 32 (≈ 34.1 µM) | 0.25 (≈ 0.267 µM) | > 128 | > 128 | 2 (≈ 2.13 µM) | 64 (≈ 68.3 µM) | 1 (≈ 1.07 µM) | 8 (≈ 8.54 µM) | 128 (≈ 137 µM) | – | – | – | –
CC[C@H]1OC(=O)[C@H](C)[C@@H](OC(=O)Cc2cccnc2)[C@H](C)[C@@H](O[C@@H]2O[C@H](C)C[C@H](N(C)C)[C@H]2O)[C@](C)(OC)C[C@@H](C)C(=O)/C(C)=C/[C@]1(C)O | 128 (≈ 185 µM) | 16 (≈ 23.2 µM) | 0.25 (≈ 0.362 µM) | 128 (≈ 185 µM) | 128 (≈ 185 µM) | 1 (≈ 1.45 µM) | 32 (≈ 46.3 µM) | 1 (≈ 1.45 µM) | 1 (≈ 1.45 µM) | 128 (≈ 185 µM) | – | – | – | –
CC[C@H]1OC(=O)[C@H](C)C(=O)[C@H](C)[C@@H](O[C@@H]2O[C@H](C)C[C@H](N(C)C)[C@H]2O)[C@](C)(OC)C[C@@H](C)C(=O)[C@H](C)[C@@H](OC(=O)NCCNC(=O)C#Cc2cccc3ccccc23)[C@]1(C)O | 64 (≈ 75.1 µM) | 128 (≈ 150 µM) | 0.5 (≈ 0.587 µM) | > 128 | > 128 | 1 (≈ 1.17 µM) | 128 (≈ 150 µM) | 1 (≈ 1.17 µM) | 16 (≈ 18.8 µM) | 64 (≈ 75.1 µM) | – | – | – | –
CC[C@H]1OC(=O)[C@H](C)[C@@H](O[C@H]2C[C@@](C)(OC)[C@@H](O)[C@H](C)O2)[C@H](C)[C@@H](O[C@@H]2O[C@H](C)C[C@H](N(C)C)[C@H]2O)[C@](C)(O)C[C@@H](C)CN(C)[C@H](C)[C@@H](O)[C@]1(C)O [AZITHROMYCIN] | > 128 | > 128 | 0.03 (≈ 0.0401 µM) | 16 (≈ 21.4 µM) | 16 (≈ 21.4 µM) | 0.25 (≈ 0.334 µM) | > 128 | 4 (≈ 5.34 µM) | 0.25 (≈ 0.334 µM) | > 128 | – | – | – | –
CC[C@H]1OC(=O)[C@H](C)C(=O)[C@H](C)[C@@H](O[C@@H]2O[C@H](C)C[C@H](N(C)C)[C@H]2O)[C@](C)(OC)C[C@@H](C)C(=O)[C@H](C)[C@@H](OC(=O)NCCNC(=O)C#Cc2ccc(C)cc2)[C@]1(C)O | > 128 | 64 (≈ 78.4 µM) | 0.25 (≈ 0.306 µM) | > 128 | 128 (≈ 157 µM) | 1 (≈ 1.23 µM) | 128 (≈ 157 µM) | 0.5 (≈ 0.613 µM) | 8 (≈ 9.8 µM) | 128 (≈ 157 µM) | 8 | 4 | – | –
CC[C@H]1OC(=O)[C@H](C)[C@@H](OC(=O)Cc2cccnc2)[C@H](C)[C@@H](O[C@@H]2O[C@H](C)C[C@H](N(C)C)[C@H]2O)[C@](C)(OC)C[C@@H](C)C(=O)[C@H](C)[C@@H](OC(=O)NCCNC(=O)/C=C/c2ccco2)[C@]1(C)O | > 128 | 16 (≈ 17.5 µM) | 0.125 (≈ 0.137 µM) | 128 (≈ 140 µM) | > 128 | 8 (≈ 8.74 µM) | 64 (≈ 69.9 µM) | 1 (≈ 1.09 µM) | 16 (≈ 17.5 µM) | 32 (≈ 35 µM) | – | – | 4 | 4
CC[C@H]1OC(=O)[C@H](C)C(=O)[C@H](C)[C@@H](O[C@@H]2O[C@H](C)C[C@H](N(C)C)[C@H]2O)[C@](C)(OC)C[C@@H](C)C(=O)[C@H](C)[C@@H](OC(=O)NCCNC(=O)C#Cc2ccc(Br)cc2)[C@]1(C)O | 64 (≈ 72.7 µM) | 32 (≈ 36.3 µM) | 1 (≈ 1.14 µM) | 128 (≈ 145 µM) | > 128 | 1 (≈ 1.14 µM) | 128 (≈ 145 µM) | 2 (≈ 2.27 µM) | 8 (≈ 9.08 µM) | 16 (≈ 18.2 µM) | – | – | 8 | 8
CC[C@H]1OC(=O)[C@H](C)[C@@H](O[C@H]2C[C@@](C)(OC)[C@@H](O)[C@H](C)O2)[C@H](C)[C@@H](O[C@@H]2O[C@H](C)C[C@H](N(C)C)[C@H]2O)[C@](C)(OC)C[C@@H](C)C(=O)[C@H](C)[C@@H](O)[C@]1(C)O [CLARITHROMYCIN] | > 128 | 128 (≈ 171 µM) | 0.03 (≈ 0.0401 µM) | 64 (≈ 85.6 µM) | 64 (≈ 85.6 µM) | 0.25 (≈ 0.334 µM) | > 128 | 2 (≈ 2.67 µM) | 0.25 (≈ 0.334 µM) | > 128 | – | – | – | –
CC[C@H]1OC(=O)[C@H](C)[C@@H](OC(=O)Cc2cccnc2)[C@H](C)[C@@H](O[C@@H]2O[C@H](C)C[C@H](N(C)C)[C@H]2O)[C@](C)(OC)C[C@@H](C)C(=O)[C@H](C)[C@@H](OC(=O)NCCNC(=O)c2ccc([N+](=O)[O-])cc2)[C@]1(C)O | > 128 | 8 (≈ 8.47 µM) | 0.03 (≈ 0.0318 µM) | 64 (≈ 67.8 µM) | 64 (≈ 67.8 µM) | 2 (≈ 2.12 µM) | 32 (≈ 33.9 µM) | 0.5 (≈ 0.53 µM) | 1 (≈ 1.06 µM) | 128 (≈ 136 µM) | 8 | 4 | – | –
CC[C@H]1OC(=O)[C@H](C)C(=O)[C@H](C)[C@@H](O[C@@H]2O[C@H](C)C[C@H](N(C)C)[C@H]2O)[C@](C)(OC)C[C@@H](C)C(=O)[C@H](C)[C@@H](OC(=O)NCCNC(=O)C#Cc2ccc(F)cc2)[C@]1(C)O | > 128 | 64 (≈ 78.1 µM) | 1 (≈ 1.22 µM) | > 128 | > 128 | 2 (≈ 2.44 µM) | 128 (≈ 156 µM) | 2 (≈ 2.44 µM) | 16 (≈ 19.5 µM) | 128 (≈ 156 µM) | – | – | – | –
CC[C@H]1OC(=O)[C@H](C)C(=O)[C@H](C)[C@@H](O[C@@H]2O[C@H](C)C[C@H](N(C)C)[C@H]2O)[C@](C)(OC)C[C@@H](C)C(=O)[C@H](C)[C@@H](OC(=O)NCCNC(=O)C#Cc2ccccc2)[C@]1(C)O | > 128 | 128 (≈ 160 µM) | 2 (≈ 2.49 µM) | > 128 | > 128 | 4 (≈ 4.99 µM) | 128 (≈ 160 µM) | 4 (≈ 4.99 µM) | 32 (≈ 39.9 µM) | 128 (≈ 160 µM) | – | – | – | –
CC[C@H]1OC(=O)[C@H](C)[C@@H](OC(=O)Cc2cccnc2)[C@H](C)[C@@H](O[C@@H]2O[C@H](C)C[C@H](N(C)C)[C@H]2O)[C@](C)(OC)C[C@@H](C)C(=O)[C@H](C)[C@@H](OC(=O)NCCNC(=O)/C=C/c2ccc([N+](=O)[O-])cc2)[C@]1(C)O | > 128 | 8 (≈ 8.25 µM) | 0.125 (≈ 0.129 µM) | 128 (≈ 132 µM) | 128 (≈ 132 µM) | 4 (≈ 4.12 µM) | 32 (≈ 33 µM) | 1 (≈ 1.03 µM) | 8 (≈ 8.25 µM) | 64 (≈ 66 µM) | – | – | – | –
